We go through 11 compounds from ChEMBL document CHEMBL1806434, “Acyclic nucleoside phosphonates with a branched 2-(2-phosphonoethoxy)ethyl chain: efficient synthesis and antiviral activity” (Bioorg Med Chem, 2011).

A short description of data set [1]: Cytotoxicity against human HEL cells assessed as alteration of cell morphology after 3 days by microscopic analysis. In kind it is cell-based. In outline: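 MCC taken as the lowest compound concentration producing microscopically detectable alteration of HEL fibroblast morphology.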
Data set [2] deals with Mammalian orthoreovirus 1. Put plainly: Antiviral activity against Reovirus-1 assessed as reduction of virus induced cytopathicity by cell based assay. The format is functional, organism-based. In outline:
(§1)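 Confluent cell monolayers in 96-well plates (HEL, Vero, HeLa, CRFK or MDCK; the cell type per virus is not specified) infected with 100 CCID50 virus or 20 PFU and incubated with serial compound dilutions. Cytopathicity scored once it was complete in untreated infected controls.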

For data set [3], the system named is Human betaherpesvirus 5. Put plainly: Antiviral activity against Human cytomegalovirus Davis assessed as reduction of virus induced cytopathicity by cell based assay. The format is functional, organism-based. The following applies: for EC50: Human betaherpesvirus 5, Davis. In outline: (§2)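 Confluent cell monolayers infected with 100 CCID50 virus, or 20 PFU for plaque assays, then incubated with serial compound dilutions. Host cells listed for the non-HIV panel are HEL fibroblasts, Vero, HeLa, CRFK or MDCK. Cytopathicity is scored, or plaques counted for VZV, once infected untreated controls reach full CPE.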

Data set [4] deals with Sindbis virus. Put plainly: Antiviral activity against Sindbis virus assessed as reduction of virus induced cytopathicity by cell based assay. The format is functional, organism-based. In outline:
as §1

Data set [5] deals with Punta Toro virus. Nature of the data set: Antiviral activity against Punta Toro virus assessed as reduction of virus induced cytopathicity by cell based assay. In kind it is functional, organism-based. In outline: as §1
For data set [6], the system named is Human alphaherpesvirus 3. Put plainly: Antiviral activity against Varicella-zoster virus strain OKA expressing thymidine kinase assessed as reduction of virus induced cytopathicity by cell based assay. The settings on record: for EC50: Human alphaherpesvirus 3, strain Oka vaccine; for Activity: strain Oka vaccine. The format is functional. In outline: as §2

The subject of data set [7] is Vaccinia virus. Nature of the data set: Antiviral activity against Vaccinia virus Lederle assessed as reduction of virus induced cytopathicity by cell based assay. The format is functional, organism-based. The following applies: Orthopoxvirus vaccinia. In outline:
as §2

Data set [8] deals with HEL. Nature of the data set: Cytotoxicity against human HEL cells after 3 days by coulter counter. The settings on record: 72 h. The format is cell-based. In outline: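 HEL cells seeded at 5 × 10^3 cells/well and allowed to proliferate for 24 h, then exposed to a range of compound concentrations for 3 days at 37 °C. Cells counted with a Coulter counter.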
Data set [9] has as its system Coxsackievirus B4. Put plainly: Antiviral activity against Coxsackievirus B4 assessed as reduction of virus induced cytopathicity by cell based assay. In kind it is functional, organism-based. In outline: as §1
The subject of data set [10] is Human alphaherpesvirus 3. Put plainly: Antiviral activity against thymidine kinase-deficient Varicella-zoster virus 07/1 assessed as reduction of virus induced cytopathicity by cell based assay. In kind it is functional, organism-based. The settings on record: for EC50: Human alphaherpesvirus 3, 07/1. In outline:
as §2

The test system of data set [11] is Respiratory syncytial virus. Put plainly: Antiviral activity against Respiratory syncytial virus Long assessed as reduction of virus induced cytopathicity by cell based assay. The format is functional, organism-based. In outline:
as §1

The subject of data set [12] is Human alphaherpesvirus 1. Nature of the data set: Antiviral activity against thymidine kinase-deficient acyclovir-resistant Herpes simplex virus 1 strain KOS assessed as reduction of virus induced cytopathicity by cell based assay. In kind it is functional, organism-based. The settings on record: for EC50: Human alphaherpesvirus 1, KOS. In outline:
as §2

The test system of data set [13] is Vesicular stomatitis virus. Nature of the data set: Antiviral activity against Vesicular stomatitis virus assessed as reduction of virus induced cytopathicity by cell based assay. The format is functional, organism-based. In outline:
as §2

Data set [14] has as its system Human alphaherpesvirus 2. Nature of the data set: Antiviral activity against Herpes simplex virus 2 strain G assessed as reduction of virus induced cytopathicity by cell based assay. The following applies: for EC50: Human alphaherpesvirus 2, strain G. The format is functional, organism-based. In outline:
as §2

For data set [15], the system named is Human respirovirus 3. Nature of the data set: Antiviral activity against Human parainfluenza virus 3 assessed as reduction of virus induced cytopathicity by cell based assay. In kind it is functional, organism-based. In outline:
as §1

In data set [16] the test system is Human alphaherpesvirus 1. Put plainly: Antiviral activity against Herpes simplex virus 1 strain KOS assessed as reduction of virus induced cytopathicity by cell based assay. In kind it is functional, organism-based. The following applies: for EC50: Human alphaherpesvirus 1, KOS. In outline: as §2
Data set [17] has as its system Human betaherpesvirus 5. Put plainly: Antiviral activity against Human cytomegalovirus strain AD169 assessed as reduction of virus induced cytopathicity by cell based assay. The format is functional, organism-based. In outline: as §2
The test system of data set [18] is Human alphaherpesvirus 3. Put plainly: Antiviral activity against thymidine kinase-deficient Varicella-zoster virus YS/R assessed as reduction of virus induced cytopathicity by cell based assay. In kind it is functional, organism-based.
Data set [19] concerns Human alphaherpesvirus 3. Put plainly: Antiviral activity against Varicella-zoster virus YS expressing thymidine kinase assessed as reduction of virus induced cytopathicity by cell based assay. The format is functional, organism-based.

Calls of active or inactive are those of the source. No cut-off for these calls is given here.

With `Nc1nc2c(ncn2CCOC(COCc2ccccc2)CP(=O)(O)O)c(=O)[nH]1` (stereo not given), the MCC at 72 h in data set [1] was > 240 µM. The result in data set [2], in [4], in data set [5], in data set [9], in data set [11] and in data set [13] was inactive. For the same compound, in data set [15], the outcome was inactive. The EC50 in data set [3] was > 240 µM; in data set [6], 109 µM; in data set [7], > 240 µM; in data set [10], 94 µM; in [12] it was > 240 µM; in [14] it was > 240 µM. For the same compound, in data set [16], the EC50 is > 240 µM. For the same compound, the CC50 in data set [8] was > 240 µM.
Regarding `Nc1nc(O)c2ncn(COC(CO)CO)c2n1` [GANCICLOVIR], in [1], the MCC at 72 h was > 394 µM. The EC50 in data set [7] was > 100 µM; in data set [12] it was 0.12 µM; in data set [14], 0.023 µM; in [16], 0.017 µM. For the same compound, the CC50 in data set [8] was found to be 543 µM.
Take `Cc1cn(CCOC(C)CP(=O)(O)O)c(=O)[nH]c1=O` (stereo not given): the MCC at 72 h in data set [1] was > 342 µM. Further, the result in data set [2], in data set [4], in data set [5], in [9], in data set [11] and in data set [13] was inactive. In addition, the result in data set [15] was inactive. For the same compound, the EC50 is 248 µM in [3]; 47 µM in data set [6]; > 342 µM in [7]; 48 µM in data set [10]; > 342 µM in [12]; 188 µM in [17] (Human betaherpesvirus 5, AD169). Moreover, the EC50 was found to be 154 µM in data set [14] and 171 µM in [16]. In addition, in data set [8], the CC50 was > 342 µM.
As for `O=c1[nH]cnc2c1ncn2CCOC(CO)CP(=O)(O)O` (stereo not given), the MCC at 72 h in data set [1] is > 315 µM. Also, the result in data set [2], in data set [4], in [5], in data set [9], in data set [11] and in data set [13] was inactive. In data set [15], the result was inactive. Also, the half-maximal effective concentration (EC50) was > 315 µM in data set [3]; 88 µM in data set [6]; > 315 µM in data set [7]; 197 µM in data set [10]; > 315 µM in [12]; 315 µM in [14]. For the same compound, in data set [16], the EC50 came out at 208 µM. For the same compound, the CC50 in [8] was > 315 µM.
As for `Nc1ncnc2c1ncn2CCOC(CO)CP(=O)(O)O` (stereo not given), the result in data set [2], in data set [3], in data set [4], in data set [5], in data set [6] and in data set [18] was inactive. The result in [7], in data set [9], in data set [10], in data set [11], in data set [12] and in data set [13] was inactive. For the same compound, the outcome in [17], in data set [14], in data set [19], in [15] and in data set [16] was inactive.
Turning to `Nc1ncnc2c1ncn2CCOC(COCc1ccccc1)CP(=O)(O)O` (stereo not given), the outcome in [2], in data set [3], in [4], in data set [5], in [6] and in data set [18] was inactive. Further, the outcome in data set [7], in data set [9], in [10], in data set [11], in data set [12] and in [13] was inactive. The result in [17], in data set [14], in data set [19], in [15] and in data set [16] was inactive.
`Cc1cn(CCOC(CO)CP(=O)(O)O)c(=O)[nH]c1=O` (stereo not given): the result in [2], in data set [3], in data set [4], in [5], in data set [6] and in data set [18] was inactive. Further, the outcome in data set [7], in [9], in data set [10], in [11], in data set [12] and in data set [13] was inactive. For the same compound, the outcome in data set [17], in data set [14], in data set [19], in data set [15] and in data set [16] was inactive.
In the case of `O=c1ccn(CCOC(CO)CP(=O)(O)O)c(=O)[nH]1` (stereo not given), the result in data set [2], in data set [3], in data set [4], in data set [5], in data set [6] and in data set [18] was inactive. Moreover, the outcome in data set [7], in [9], in data set [10], in data set [11], in [12] and in data set [13] was inactive. The outcome in data set [17], in [14], in [19], in [15] and in data set [16] was inactive.
As for `CC(CP(=O)(O)O)OCCn1ccc(N)nc1=O` (stereo not given), the MCC at 72 h in data set [1] was > 361 µM. Further, the result in data set [2], in data set [4], in [5], in data set [9], in data set [11] and in data set [13] was inactive. In [15], the outcome was inactive. For the same compound, the concentration giving a half-maximal response (EC50) in data set [3] is > 361 µM; in data set [6], 130 µM; in [7] it was > 361 µM; in data set [10], 168 µM; in data set [12], > 361 µM; in data set [14], > 361 µM. Further, in [16], the EC50 is > 361 µM. Moreover, the midpoint of cytotoxicity in [8], the CC50, lay at 307 µM.
For the compound `Nc1nc2c(ncn2CCOC(CO)CP(=O)(O)O)c(=O)[nH]1` (stereo not given), the MCC at 72 h in data set [1] was > 300 µM. The outcome in [2], in data set [4], in [5], in data set [9], in [11] and in data set [13] was inactive. The outcome in [15] was inactive. Further, the EC50 is 165 µM in data set [3]; > 300 µM in data set [6]; > 300 µM in data set [7]; > 300 µM in data set [10]; 261 µM in data set [12]; 156 µM in [14]. Also, the EC50 in [16] amounted to 156 µM. Besides, it took 300 µM to reach half-maximal cytotoxicity in data set [8] (CC50).
In the case of `Nc1nc2c(ncn2COCCO)c(=O)[nH]1` [ACYCLOVIR], in data set [1], the MCC at 72 h was > 444 µM. The values for the EC50 in data set [7], in data set [12] and in data set [16] were > 250 µM, 7.3 µM and 0.3 µM, respectively. For the same compound, the CC50 in [8] came out at 1340 µM.
